# Source: PubChem BioAssay
# PREPL inhibitor – inhibits the human prolyl oligopeptidase-like enzyme | Q4J6C6 | recombinant PREPL, fluorescence polarization activity-based probe | inhibition, % at 5.96 µM | 0.68% of 320,000 active; in the data active = inhibition above about 43%;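 note: 0% = enzyme with DMSO and 100% = wells lacking enzyme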
# MC4R barr agon – agonists of human melanocortin 4 receptor (MC4R) beta-arrestin | P32245 | U2OS MC4R beta-arrestin complementation, luminescence; percent of melanotan II response, DMSO zero | activation, % at 8.9 µM | 0.98% of 360,000 active | AID 540308;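 active = activation above a per-plate cutoff, the mean activation of sample wells on that plate plus 3 SD, cut at about 8% in these data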
# Target sequence (P32245 whole entry, looked up): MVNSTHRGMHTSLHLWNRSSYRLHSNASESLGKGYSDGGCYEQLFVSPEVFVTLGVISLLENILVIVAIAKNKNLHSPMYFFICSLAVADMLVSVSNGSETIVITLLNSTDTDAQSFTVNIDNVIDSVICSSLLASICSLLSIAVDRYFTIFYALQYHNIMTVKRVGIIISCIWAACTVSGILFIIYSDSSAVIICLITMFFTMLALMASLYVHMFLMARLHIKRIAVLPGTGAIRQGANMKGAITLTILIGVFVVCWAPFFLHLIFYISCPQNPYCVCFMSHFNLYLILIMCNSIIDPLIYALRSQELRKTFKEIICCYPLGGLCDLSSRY
# m5-HT2A agonist – agonists of mouse serotonin 5-HT2A receptor (HTR2A); activation, % at 7.6 µM; AID 624169; P35363; CHO-K1 mHTR2A beta-arrestin complementation, luminescence; percent of 30 µM serotonin response; 0.66% of 360,000 active;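 active = activation above a run cutoff, the mean activation of all tested compounds plus 3 SD, cut at about 14% in these data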;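 note: 0% = plate median of compound wells and 100% = 30 µM serotonin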
# Hep lipid drop – hepatic lipid droplet formation modulation; 0.4% of 240,000 active; AID 1656; inhibition, % at 6.5 µM; AML12 mouse hepatocytes, oleate lipid droplets, BODIPY imaging;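 active = lipid droplet intensity inhibited by at least 50%, with more than 500 cells counted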
#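 Material – AML12 mouse liver cells · Also added – oleate loading, 100 µM · Compound dosing – 6.5 µM single-point dosing · Times – overnight treatment with compound plus oleate · Measured by – fluorescence imaging, 20x objective, two fields per well · Read-out – percent inhibition of filter-corrected integrated lipid droplet intensity per well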
# NTR1 ag – NTR1 (human) agonism. 0.17% of 330,000 active. activation, % at 20 µM. P30989. NTR1-U2OS beta-arrestin-GFP spot imaging, agonist mode. AID 493036;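 active = activation at or above 40% of the spot to cytoplasm intensity ratio, with at least 20 cells analyzed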;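 note: 0% = DMSO without peptide and 100% = 100 nM NTR1 peptide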
# MC4R antag cAMP – blocks human MC4R cAMP signaling; inhibition, % at 6.5 µM; MC4R-expressing cells, MTII-stimulated cAMP, LANCE TR-FRET; 0.48% of 360,000 active; P32245;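 active = inhibition above its plate's cutoff, the mean of tested wells on that plate plus 3 SD, cut at about 29% in these data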;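 note: 0% = Melanotan II alone and 100% = Melanotan II plus saturating MCL0020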
#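 Material: U2OS-MC4R stable cell line | Reagent: Melanotan II challenge after compound preincubation | Doses: One concentration, 6.5 µM nominal | Incubation: 30-min compound preincubation, 1-h Melanotan II challenge, 1-h detection, room temperature | Signal: TR-FRET cAMP assay | Replicates: One well per compound, no replicates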
# U2OS cAMP counter – counter-screen for MC4R antagonists: nonselective cAMP signaling inhibitors; AID 602193; shares compounds with MC4R antag cAMP; inhibition, % at 6.5 µM; parental U2OS, forskolin cAMP, LANCE TR-FRET; 26% of 1,600 active;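 active = mean inhibition over triplicates above the low-control well mean plus 3 SD, set per campaign, cut at about 13% in these data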;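 note: signal is single emission at 671 nm which falls as cellular cAMP rises; 0% = forskolin-stimulated wells and 100% = buffer without forskolin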
# MC4R antag conf – human MC4R cAMP antagonism confirmation; shares compounds with MC4R antag cAMP; MC4R-expressing cells, MTII-stimulated cAMP, TR-FRET; inhibition, % at 6.5 µM; 27% of 1,600 active; in the data active = inhibition above about 29%;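 note: 0% = agonist stimulated wells alone and 100% = agonist stimulated wells plus saturating reference antagonist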
# * marks the source's active call; other numbers are inactive results; · = no result given. Only some compounds are listed: those with a hit (about 2.7% of all), similar ones and a draw of the others.
SMILES,PREPL inhibitor,MC4R barr agon,m5-HT2A agonist,Hep lipid drop,NTR1 ag,MC4R antag cAMP,U2OS cAMP counter,MC4R antag conf
COc1ccc(NC(=O)Nc2cccc3c2O[C@H](CN(C)C(=O)Nc2ccc(C(F)(F)F)cc2)[C@@H](C)CN([C@H](C)CO)C3=O)cc1,-2,0,4,·,1,35*,1,19
CN1CCN(C(=O)c2ccc(NS(=O)(=O)c3cccc([N+](=O)[O-])c3)cc2)CC1,·,-2,-9,·,-1,0,·,·
N#CCSc1ccccc1NC(=O)COC(=O)CCN1C(=O)C2CC=CCC2C1=O (configuration not stated),23,0,9,·,0,0,·,·
O=C(CCC1CCCC1)Nc1cccc(Cc2ccncc2)c1,5,1,-4,0,0,33*,-3,-14
O=C(COC(=O)[C@H](Cc1ccccc1)NC(=O)c1cccs1)NC1CCCCC1,7,-2,-3,-4,3,37*,8,10
O=C(/C(=C/O)N=Nc1ccccc1)c1ccc(Cl)cc1,3,2,-1,23,8,34*,6,9
CCN(c1ccccc1)S(=O)(=O)c1cc(C(=O)OC2CCOC2=O)ccc1C (configuration not stated),15,-3,-2,·,26,40*,24*,37*
Cc1ccn2c(Cc3ccccc3)c(-c3ccc(F)cc3)nc2c1,·,-1,-13,·,·,2,·,·
COc1nc2ccccc2nc1N1CCN(Cc2ccc3c(c2)OCO3)CC1,·,0,4,-22,4,1,·,·
COc1cc(C(=O)Nc2cccc(C)n2)ccc1OCC(=O)N1CCOCC1,0,-1,4,·,1,1,·,·
COc1ccccc1-c1cccc(-c2nc(C(=O)Nc3nccs3)cc3c2[C@H](CCO)N(C(C)=O)C3)c1,·,·,3,·,·,·,·,·
O=C1c2cc(Cl)ccc2-c2c(O)cc(Cl)cc21,·,-4,3,·,·,-6,·,·
COc1ccc(CS(=O)(=O)/C(Cl)=C(/Cl)C(=O)Nc2ccc(OC)nc2)cc1,-7,-2,-8,3,1,44*,33*,37*
COC(=O)c1ccc(N2CCN(C)CC2)c(NC(=O)c2sc3ccccc3c2Cl)c1,-12,1,-6,·,·,31*,-2,-2
O=C(COC(=O)c1ccc2c(=O)n3c(nc2c1)CCC3)Nc1ccc(OC(F)F)cc1,-3,-3,-1,3,-1,30*,5,17
COc1ccc2cc3cc(C(=O)NCCN4CCN(c5ccccc5F)CC4)oc3nc2c1,-23,-1,-3,·,7,0,·,·
COc1ccccc1C(=O)Nc1ccnn1C1CCN(CCCc2ccccc2)CC1,-17,-3,-8,-4,0,0,·,·
CC(C)(CNC(=O)c1ccc([N+](=O)[O-])c(Cl)c1)CNC(=O)c1ccc([N+](=O)[O-])c(Cl)c1,25,-2,-1,·,24,31*,9,44*
O=C1c2cccc([N+](=O)[O-])c2C(=O)N1c1ccccc1,11,-4,-2,-12,-1,30*,9,21
O=C(NC1CCCCCC1)c1ccco1,16,-1,11,13,-1,1,·,·
Cc1ccc(C)c(Nc2nc3ccc(C)cc3n3cnnc23)c1,16,1,1,0,5,-10,·,·
O=C1/C(=C\c2ccc(Cl)c(Cl)c2)CN(C(=O)CCN2CCOCC2)C/C1=C/c1ccc(Cl)c(Cl)c1,·,-4,-7,·,·,37*,26*,31*
CCCCn1c(N)c(N(CC(C)C)C(=O)c2ccc(OCC3CCCO3)cc2)c(=O)[nH]c1=O (configuration not stated),0,2,5,·,-1,3,·,·
O=C(CN1CCN(c2ccc(C(F)(F)F)cn2)CC1)Nc1ccc2c(c1)OCO2,19,-1,3,-13,0,-4,·,·
